Here are results for 1 molecule from ChEMBL document CHEMBL4043182, “On the synthesis of quinone-based BODIPY hybrids: New insights on antitumor activity and mechanism of action in cancer cells” (Bioorg Med Chem Lett, 2017).

Calls of active or inactive are those of the source. The rule behind the calls is not given here.

The subject of one series is MDA-MB-435. The series can be described thus: Antiproliferative activity against human MDA-MB-435 cells after 72 hrs by MTT assay. Type of series: functional, cell-based. The following applies: MDA-MB-435, 72 h. The essentials:
(§1)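 MTT reduction: cancer lines plated at 0.7×10^5 to 0.3×10^6 cells/well, V79 and L929 fibroblasts at 0.5×10^5 cells/well. Compounds in DMSO (0.1%) were given for 24 h at 0.04–40.92 µM or 72 h at 0.04–8.19 µM. Fresh medium with 0.5 mg/mL MTT was added for 3 h, then formazan was dissolved in DMSO and read at 595 nm as % of control. IC50 came from nonlinear regression with 95% CI. Doxorubicin (0.001–1.06 µM) was the positive control. Triplicate, ≥3 repeats.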

Another series concerns V79. The series is described as follows: Antiproliferative activity against chinese hamster V79 cells after 72 hrs by MTT assay. Type of series: cell-based. The following applies: Cricetulus griseus, V79, 72 h. The procedure, abridged: as §1
A short description of series [1]: Selective index, ratio of IC50 for chinese hamster V79 cells to IC50 for human HCT116 cells. The essentials:
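Selectivity index is the ratio of the IC50 in a non-cancer murine line (V79 or L929) to the IC50 in the cancer line. […] MTT was 0.5 mg/mL for 3 h, formazan dissolved in DMSO and read at 595 nm as % of control. IC50s were derived by nonlinear regression; triplicate, at least three repeats.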

The next series concerns L929. The series can be described thus: Induction of lipid peroxidation in mouse L929 cells assessed as increase in MDA levels at 2.5 to 10 uM after 24 hrs in absence of NAC by TBARS assay. The format is cell-based. The following applies: l929, 24 h. The essentials:
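TBARS: cells were exposed 24 h, with or without 24 h prior 5 mM NAC, and lysed in Tris-HCl. Lysate was heated with TCA/0.25 M HCl and 6.7 mg/mL TBA for 15 min at 100 °C, centrifuged, and read at 532 nm. Hydrolyzed tetramethoxypropane served as standard, with values normalized to protein. H2O2 (10 µM) was the positive control. Three independent experiments in triplicate; ANOVA/Tukey.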

In series [2] the test system is PC-3. The series can be described thus: Induction of oxidative stress in human PC3 cells assessed as total intracellular thiol levels at 5 uM treated 24 hrs post NAC addition measured after 24 hrs by spectrophotometric analysis (reference value: 4.23 +/- 0.75 microg/mg). Type of series: functional. The procedure, abridged: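 Cells were pretreated 24 h with 5 mM NAC, then exposed 24 h to test compound at 5 µM. Controls received 0.1% DMSO. Extracts were prepared by sonication and HClO4 precipitation, then neutralized with KOH. Total glutathione was read by DTNB/glutathione reductase/NADPH rate at 412 nm. GSSG was measured after 4-vinylpyridine (0.1%, 1 h, RT) and GSH derived by difference. Values are normalized to protein, triplicates, three independent runs.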

The next series deals with SF-295. The series is described as follows: Induction of oxidative stress in human SF295 cells assessed as total intracellular thiol levels at 5 uM after 24 hrs by spectrophotometric analysis (reference value: 4.51 +/- 0.83 microg/mg). Type of series: functional.
Series [3] concerns PC-3. The series can be described thus: Cytotoxicity against human PC3 cells after 24 hrs in absence of GSH-OEt by MTT assay. Type of series: functional, cell-based. The following applies: PC-3, 24 h. The essentials:
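24 h MTT exposure (0.04–40.92 µM in 0.1% DMSO), with or without co-treatment with GSH ethyl ester (15 mM) to gauge the ROS contribution. MTT was 0.5 mg/mL for 3 h, with formazan dissolved in DMSO and absorbance at 595 nm expressed as % of control. Triplicate, repeated at least three times.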
A general note: Tetrazolium dyes change colour on reduction, which living cells bring about.

Series [4] concerns PC-3. The series can be described thus: Geno-toxicity in human PC3 cells assessed as induction of DNA damage at 2.5 to 10 uM after 24 hrs in absence of NAC by alkaline comet assay. The format is functional, cell-based. The essentials:
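Alkaline comet assay after 24 h at 2.5, 5 and 10 µM, with or without 24 h pretreatment with 5 mM NAC. Cells were trypsinized and embedded in 0.75% low-melting agarose, then lysed at pH 10, 4 °C, ≥1 h. DNA was unwound 20 min at pH >13 and electrophoresed 20 min at 25 V, 300 mA (0.86 V/cm), then stained with ethidium bromide. 100 cells (2 slides) were scored in classes 0–4 for a damage index. Mean ± SEM, three independent experiments in triplicate.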

As a reminder, the IC50 is the concentration that gives 50% inhibition. Higher therefore signals weaker potency.

As for `CC1(C)OC2=C(C(=O)C(=O)c3ccccc32)C1n1cc(CNC2=[N+]3C(=C(c4ccccc4)c4ccc(Cl)n4[B-]3(F)F)C=C2)nn1` (stereo not drawn), the IC50 in the series with MDA-MB-435 is 0.81 µM; in the series with V79 it was 0.65 µM; in the series with PC-3 [3], 4.47 µM. In series [1], the Ratio IC50 is 2. Besides, the Activity result in the series on L929 is “Toxic”; in the series with PC-3 [2], 4.26 µg/mg; in the series on SF-295 it was 3.44 µg/mg. Also, in the series with PC-3 [4], the outcome was Active.
